# In ChEMBL document CHEMBL4715734, “Discovery of the Potent and Selective M1 PAM-Agonist N-[(3R,4S)-3-Hydroxytetrahydro-2H-pyran-4-yl]-5-methyl-4-[4-(1,3-thiazol-4-yl)benzyl]pyridine-2-carboxamide (PF-06767832): Evaluation of Efficacy and Cholinergic Side Effects” (J Med Chem, 2016):
# pEC50: −log10 of the molar value. The source made the active and inactive calls. The calls are words filed in the database; no cut-off is given here.
# Assays:
# [1] = fAUC (0 to 24 hrs) in rat at 15 mg/kg, po administered for 14 days; assay type: ADME, organism-based; settings: in vivo, 336 h, time 14 day
# How it was run: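 2-week repeat oral dosing in rats, 0.5% methylcellulose formulation; N=4/sex/dose; doses 3, 10, 30 (males)/15 (females) mg/kg; unbound exposures reported per dose and sex.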
# [2] = Toxicity in dog assessed as induction of soft stool at 45 mg/kg, po using spray-dried dispersion formulation measured after 45 mins; assay type: organism-based, Canis lupus familiaris; settings: in vivo, 0.75 h
# [3] = Toxicity in male Beagle dog assessed as decrease in QT interval at 3 mg/kg, po administered as single dose observed upto 9 hrs post last dose by telemetry; assay type: organism-based, Canis lupus familiaris; settings: in vivo
# How it was run: (§1)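 Crossover telemetry study in dogs at three oral doses (0.3, 1 and 3 mg/kg), N=4. Endpoints were blood pressure, maximum systolic left ventricular pressure, LV +dP/dt max, activity, heart rate, and RR, QT and QTc intervals, followed up to 9 h post dose.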
# Rattus norvegicus [4] = assay: Reversal of scopolamine-induced spatial learning in Wistar rat model at 0.32 mg/kg, po administered 15 min before training followed by 30 mins later administration with scopolamine measured after 24 hrs by Morris water maze test
# [5] = Unbound plasma concentration in scopolamine-induced Wistar rat model at 1 mg/kg, po measured after 1 hr; assay type: ADME, organism-based; settings: in vivo
# How it was run: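 Plasma sampled 1 h after oral dosing in satellite animals (N=2/dose) given the same dosing solution as the water-maze study (suspension in 0.5% methylcellulose in water); unbound concentration reported as the group average.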
# [6] = Toxicity in dog assessed as salivation at 15 mg/kg, po using spray-dried dispersion formulation; assay type: organism-based, Canis lupus familiaris; settings: in vivo
# [7] = Oral bioavailability in dog at 0.5 mg/kg; assay type: ADME, organism-based, Canis lupus familiaris; settings: in vivo
# [8] = target: T1, Muscarinic acetylcholine receptor M1 (Homo sapiens, UniProt P11229); assay: Positive allosteric modulation of muscarinic M1 receptor (unknown origin) expressed in CHO cells assessed as increase in Ach-induced accumulation of inositol phosphate accumulation measured after 30 mins by HTRF assay; assay type: functional, cell-based
# T1 sequence (P11229 whole entry): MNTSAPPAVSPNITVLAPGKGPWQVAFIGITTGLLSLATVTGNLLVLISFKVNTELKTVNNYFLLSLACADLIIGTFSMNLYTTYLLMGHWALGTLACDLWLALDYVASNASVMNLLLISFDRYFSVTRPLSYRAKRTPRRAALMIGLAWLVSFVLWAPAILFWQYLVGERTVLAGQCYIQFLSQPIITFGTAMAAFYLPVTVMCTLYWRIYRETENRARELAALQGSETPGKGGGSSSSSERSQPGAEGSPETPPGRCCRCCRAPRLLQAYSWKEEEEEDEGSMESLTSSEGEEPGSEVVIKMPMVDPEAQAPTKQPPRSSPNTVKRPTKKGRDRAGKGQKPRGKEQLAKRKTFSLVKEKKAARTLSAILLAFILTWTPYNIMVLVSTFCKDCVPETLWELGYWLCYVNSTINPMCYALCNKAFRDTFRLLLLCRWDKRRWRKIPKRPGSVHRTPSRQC
# [9] = target: Muscarinic acetylcholine receptor M3 (Homo sapiens, UniProt P20309); assay: Positive allosteric modulation of human recombinant muscarinic M3 receptor stably expressed in CHO cells assessed as increase in Ach-induced accumulation of intracellular calcium level upto 10 uM incubated for 10 mins followed by addition of Ach at EC20 concentration by Fluo-8AM dye based FLIPR TETRA method
# [10] = Unbound brain concentration in scopolamine-induced Wistar rat model at 1 mg/kg, po measured after 1 hr; assay type: ADME, organism-based; settings: in vivo
# [11] = target: T2, Muscarinic acetylcholine receptor M1 (Homo sapiens) (UniProt P11229); assay: Positive allosteric modulation of human muscarinic M1 receptor expressed in CHO cells assessed as increase in ACh-induced displacement of [3H]-NMS from M1 receptor at 10 uM by scintillation counting method relative to Ach alone; assay type: cell-based; settings: filed as positive allosteric modulator
# T2 sequence (whole entry): T1 sequence (P11229 whole entry)
# [12] = Toxicity in male Beagle dog assessed as effect on cardiac contractility at 3 mg/kg, po administered as single dose observed upto 9 hrs post last dose by telemetry; assay type: organism-based, Canis lupus familiaris; settings: in vivo; how it was run: as §1
# [13] = target: T3, Muscarinic acetylcholine receptor M2 (Homo sapiens, UniProt P08172); assay: Positive allosteric modulation of human recombinant muscarinic M2 receptor stably expressed in HEK cells assessed as increase in ACh-induced cAMP accumulation up to 10 uM measured after 10 mins by GloSensor cAMP Assay; assay type: cell-based
# T3 sequence (P08172 whole entry): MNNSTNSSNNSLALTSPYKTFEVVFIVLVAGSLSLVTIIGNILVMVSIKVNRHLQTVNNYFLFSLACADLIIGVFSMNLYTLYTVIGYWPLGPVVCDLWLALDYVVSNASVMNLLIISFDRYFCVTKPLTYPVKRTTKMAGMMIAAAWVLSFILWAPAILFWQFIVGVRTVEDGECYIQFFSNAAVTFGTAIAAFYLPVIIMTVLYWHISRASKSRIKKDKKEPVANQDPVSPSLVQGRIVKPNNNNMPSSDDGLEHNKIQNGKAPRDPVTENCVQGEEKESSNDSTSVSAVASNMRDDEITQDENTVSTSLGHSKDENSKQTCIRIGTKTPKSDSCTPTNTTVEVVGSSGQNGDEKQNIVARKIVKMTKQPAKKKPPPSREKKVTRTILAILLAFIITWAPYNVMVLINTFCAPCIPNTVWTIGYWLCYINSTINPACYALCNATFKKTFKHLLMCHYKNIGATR
# [14] = Toxicity in dog assessed as emesis at 45 mg/kg, po using spray-dried dispersion formulation measured after 45 mins; assay type: organism-based, Canis lupus familiaris; settings: in vivo, 0.75 h
# How it was run: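 Dogs received single escalating oral doses as a spray-dried dispersion (10% drug loading with HPMCAS-M). The dispersion was suspended in 0.5 wt% methylcellulose/0.5 wt% HPMCAS in 20 mM tris buffer, pH 7.4. One dog per sex per dose was used, and clinical signs were recorded.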
# [15] = target: T1, Muscarinic acetylcholine receptor M1; assay: Partial agonist activity at muscarinic M1 receptor (unknown origin) assessed as recruitment of beta-arrestin by Path Hunter assay; assay type: cell-based, CHO
# [16] = Toxicity in male rat assessed as increase in food intake at 30 mg/kg, po administered for 14 days; settings: in vivo, 336 h
# Rattus norvegicus [17] = assay: Reversal of amphetamine-induced prepulse inhibition in Sprague-Dawley rat at 1 mg/kg, sc administered 30 min before testing followed by administration of amphetamine 15 mins prior to testing; assay type: functional, organism-based
# How it was run: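 In rats with amphetamine-disrupted prepulse inhibition, the compound was dosed sc as a suspension in 0.5% methylcellulose in water. Startle reflex and PPI alone were also assessed, and the analysis used the collapsed data set. Plasma and brain levels were taken from randomly chosen animals (N=2/dose) at the end of the study (1.67 h).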
# [18] = target: T2, Muscarinic acetylcholine receptor M1 (Homo sapiens); assay: Binding affinity to muscarinic M1 receptor (unknown origin) assessed as recruitment of beta-arrestin by Path Hunter assay; assay type: cell-based; settings: CHO, filed as positive allosteric modulator
# [19] = Partial agonist activity at muscarinic M2/M3 receptor in Hartley guinea pig ileum assessed as stimulation of contraction in presence of mAChR antagonist atropine; assay type: tissue-based, Cavia porcellus
# How it was run: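 Agonist mode used a guinea pig ileum tissue bath with the compound applied alone. Concentration–response curves were run with or without the non-selective muscarinic antagonist atropine. Contraction was expressed relative to the maximal carbachol response.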
# [20] = fCmax in dog at 5 mg/kg, po using spray-dried dispersion formulation; assay type: ADME, organism-based, Canis lupus familiaris; settings: in vivo
# Sequence of Muscarinic acetylcholine receptor M3 (P20309 whole entry): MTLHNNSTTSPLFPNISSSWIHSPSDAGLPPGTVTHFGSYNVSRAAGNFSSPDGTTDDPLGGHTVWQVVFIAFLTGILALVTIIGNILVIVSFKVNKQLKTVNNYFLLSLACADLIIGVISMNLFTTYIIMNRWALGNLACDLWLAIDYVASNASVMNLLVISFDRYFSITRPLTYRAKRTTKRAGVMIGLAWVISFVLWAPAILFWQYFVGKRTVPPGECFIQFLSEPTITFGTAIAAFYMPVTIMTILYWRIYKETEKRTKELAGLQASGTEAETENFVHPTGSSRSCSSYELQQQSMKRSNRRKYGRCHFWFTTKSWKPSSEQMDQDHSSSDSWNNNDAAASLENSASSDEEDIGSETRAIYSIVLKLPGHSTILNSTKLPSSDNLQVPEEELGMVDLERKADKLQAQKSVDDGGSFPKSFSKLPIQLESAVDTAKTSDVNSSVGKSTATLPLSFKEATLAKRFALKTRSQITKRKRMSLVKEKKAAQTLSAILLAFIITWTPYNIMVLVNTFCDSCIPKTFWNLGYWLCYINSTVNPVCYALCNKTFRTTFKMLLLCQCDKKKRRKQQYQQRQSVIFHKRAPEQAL
compound,measurement,setting,value
Cc1cnc(C(=O)N[C@H]2CCOC[C@@H]2O)cc1Cc1ccc(-c2cscn2)cc1,fAUC,[1],9.768 µM·h
same,Activity,[2],Toxic
same,Activity,[3],Toxic
same,Activity,Rattus norvegicus [4],Active
same,Cp(f),[5],19.6 nM
same,Activity,[6],Toxic
same,bioavailability,[7],43%
same,pEC50,[8],6.35
same,Activity,[9],Not Active
same,Drug uptake(free),[10],6.7 nM
same,fold change (FC),[11],339
same,Activity,[12],Toxic
same,Activity,[13],Not Active
same,Activity,[14],Toxic
same,pEC50,[15],5.41
same,Activity,[16],Non-Toxic
same,Activity,Rattus norvegicus [17],Active
same,Ka,[18],20 µM
same,Activity,[19],Not Active
same,fCmax,[20],659 nM
